From PubChem BioAssay
Unmarked numbers belong to inactive results. Inconclusive results are not listed. Active and inactive are the calls of the source.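 How the source made its calls, unless noted: active means growth inhibition above 25% in both replicates, a cutoff set 3 SD above the mean; inconclusive means above 25% in only one replicate; inactive means the rest.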

Tests used:
[1] = OD615 S. cerevisiae growth inhibition, permissive medium, pilot counter-assay, permissive growth control for S. cerevisiae lifespan shortening project (AID 705); conditions: OD615, 24 h, at 10 µM, active compounds read high
Outline: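 System – S. cerevisiae with engineered DeaD lifespan system · Buffer or medium – SC raffinose/galactose permissive medium · Schedule – cells pre-grown 4 h, then 24 h compound exposure, 30 °C humidified · Technique – culture turbidity as optical density at 615 nm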

[2] = Restrictive medium S. cerevisiae growth inhibition, OD615, pilot screen of yeast lifespan reduction project, restrictive growth control (AID 706;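 active means growth inhibition above a set limit, 3 SD over mean compound inhibition, in both replicates, cut at about 43% in these data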;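 further: modified DeaD lifespan yeast strain shifted to restrictive glucose medium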); conditions: OD615, 48 h, at 10 µM, active compounds read high
Outline: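 Material: engineered S. cerevisiae DeaD strain / Medium: glucose-based CSMM-D restrictive medium / Compound: single dose of 10 µM compound final, 0.25% DMSO / Timing: 4 h pre-incubation, 48 h exposure at 30 °C / Technique: OD615 absorbance reading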

[3] = viability gain of MRP-1-high H69AR cells under doxorubicin, pilot screen, MRP-1 activator project, CellTiter-Glo, duplicate (AID 807;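 active means viability increase at or above a cutoff of the median across tested compounds plus 3 SD, cut at about 8.5% in these data, passing the limit was not always enough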;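 further: compound pretreatment 18-22 h then 72 h combined with doxorubicin; 0% = doxorubicin alone and 100% = vehicle without doxorubicin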); conditions: H69AR viability with doxorubicin, CellTiter-Glo luminescence; at 10 µM; active compounds read high
[4] = growth suppression of beta-catenin knockout HCT116, pilot screen, human colon tumor cells (AID 823;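 active means cell viability at or below a set limit in both duplicate runs, the limit being the all-compound median minus 4 SD, cut at about 23% in these data, passing the limit was not always enough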;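 further: 0% = wells killed by 20 µM Hyamine and 100% = untreated DMSO cell wells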); conditions: CellTiter-Glo, 60 h, at 10 µM, active compounds read low
[5] = inhibitors of the yeast RAM network, pilot screen, dse1pr::URA3 reporter, 5-FOA selection (AID 869;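 active means inhibition over a set limit, the all-compound mean plus 3 SD, in both replicate runs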;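 further: 0% = DMSO wells with no growth and 100% = 10 µM 1-NA-PP1 with full growth; RAM network block rescues cells from 5-FOA so hits raise OD615 growth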); conditions: S. cerevisiae dse1pr::URA3 5-FOA growth, OD615, 2 d; at 10 µM; active compounds read high; strain carries analog-sensitive mutant Cbk1 kinase
[6] = RAM signaling pathway blockade in yeast – S. cerevisiae, Pdr1DBD-CYC8 efflux-inhibited sensitized strain, primary screen (AID 1298;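 active means RAM network inhibition above 8.4% in each of two replicates, 3 SD over the compound average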;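 further: 0% = DMSO untreated cells without growth and 100% = 10 µM 1-NA-PP1 full growth; higher means more yeast growth rescued from 5-FOA killing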); conditions: S. cerevisiae cbk1-as DSE1-URA3 strain, 5-FOA growth OD615, 2 d; at 50 µM; active compounds read high

Row | Structure (SMILES) | growth inhibition [1] | growth inhibition [2] | viability increase [3] | viability [4] | inhibition [5] | RAM network inhibition [6]
1 | CC1CN(C(=O)c2ccccc2C(=O)c2ncc[nH]2)CC(C)O1 (stereo unspecified) | -19.6% | 14.7% | -1.55% | 99% | 2.07% | 2.87%
2 | CCCc1nc2n[nH]c(N)c2c2c1CCC2 | -24.2% | -12.6% | -5.25% | 92% | 0.825% | 0.57%
3 | CCN(CC)C(=O)c1cn(CC)c(=O)c2cc(OC)c(OC)cc12 | -18.9% | 2.04% | -3.37% | 103% | 0.93% | 2.76%
4 | COCCCNC(=O)c1ccc(Cn2c(=O)[nH]c3ccccc3c2=O)cc1 | -10.2% | -0.91% | -5.59% | 34.9% | 1.89% | 5.69%
5 | CN1CCc2c(sc3nc(SCC(=O)N4CCOCC4)nc(N)c23)C1 | -4.38% | 0.52% | -4.4% | 95.1% | 0.215% | 5.05%
6 | Cc1ccc(CNC(=O)CCS(=O)(=O)c2cccc3nonc23)cc1 | 8.16% | -4.57% | -0.35% | 98.8% | 1.71% | 5.43%
7 | Cc1ccccc1-c1nnc(SCC(=O)Nc2ccc(Cl)cc2)n1N | -8.16% | 0.61% | 2.22% | 94.5% | 1.17% | 5.42%
8 | Clc1cccc(CSc2nnc([C@@H]3CCCN3)o2)c1 | -7.24% | -0.015% | -3.16% | 98.9% | -0.08% | 0.26%
9 | Cc1ccc(OCCCC(=O)Nc2nncs2)cc1 | -9.25% | -13.4% | 0.75% | 105% | 1.92% | 1.98%
10 | CCCc1[nH]nc2c1C(C1CC=CCC1)C(C#N)=C(N)O2 (stereo unspecified) | 4.52% | 6.39% | -6.94% | 11.9% (active) | -0.015% | 1.22%
11 | Cc1cc(NC(=O)Cn2c(=O)n(Cc3ccccc3)c(=O)c3ccccc32)no1 | -5.91% | -24.7% | -5.98% | 51.5% | 1.32% | 6.47%
12 | CSc1nc2ccc(NC(=O)C3CC(=O)N(Cc4ccco4)C3)cc2s1 (stereo unspecified) | 4.86% | -2.38% | -5.77% | 97.4% | 1.02% | 0.88%
13 | COCCCNC(=O)c1cc2c(=O)n(C)c3ccccc3c2n1C | -7.96% | -5.92% | -7.13% | 36.5% | 0.345% | 4.4%
14 | CC1(C)Cc2c(sc3c2c(=N)n(Cc2ccco2)c(=O)n3Cc2ccc(F)cc2)CO1 | -14.4% | -4.37% | -6.4% | 56.5% | 1.44% | 6.85%
15 | COc1ccc(N2CCN(CCNC(=O)c3ccc(NC(=O)C4CCCO4)cc3)CC2)cc1 (stereo unspecified) | -14% | -9.71% | -1.61% | 99.8% | 1.68% | 7.42%
16 | CN1CCc2c(sc3c2c(=O)n(-c2ccc(Cl)cc2)c2nncn32)C1 | -12.1% | 7.29% | 0.1% | 92.1% | 1.45% | 2.09%
17 | CCO/C=N/c1c(C#N)c(CC#N)nn1-c1ccccc1 | -13.5% | 2.31% | -1.36% | 94.6% | 2.31% | 1.41%
18 | Cc1c(C(=O)NCCC2=CCCCC2)oc2ccc(S(=O)(=O)N3CCOCC3)cc12 | 2.48% | 8.58% | -0.96% | 31.5% | 2.62% | 8.35%

Row | Structure (SMILES) | growth inhibition [1] | growth inhibition [2] | viability increase [3] | viability [4] | inhibition [5] | RAM network inhibition [6]
19 | Cc1ccc(Cl)cc1N1CCN(S(=O)(=O)c2cccc(S(=O)(=O)N3CCCC3)c2)CC1 | -4.5% | 12% | 0.04% | 83.5% | 2.14% | 6.44%
20 | CSc1nc(SCC(=O)NCc2ccco2)c2c3c(sc2n1)COC(C)(C)C3 | -11.7% | -6.08% | -8.04% | 33.9% | 2.8% | 7.62%
21 | Cc1cc(Nc2nc3c(c(=O)n(C)c(=O)n3C)n2C)n(-c2ccc(Cl)cc2)n1 | 9.41% | 3.67% | -3.74% | 92.7% | 3.25% | 3.85%
22 | CC(=O)c1cccc(NC(=O)N2CCCC2C(=O)Nc2c(C)cccc2C)c1 (stereo unspecified) | -22.1% | -1.14% | -2.28% | 94.1% | 1.62% | 3.69%
23 | Cc1ccc(C)c(NC(=O)CSc2nnc(-c3ccncc3)n2N)c1 | 5.02% | -0.075% | -4.65% | 103% | 0.06% | -0.98%
24 | Cc1ccc(S(=O)(=O)c2nc(-c3ccc(F)cc3)oc2SCC(N)=O)cc1 | -20.8% | 0.745% | -2.75% | 100% | 1.27% | 1.2%
25 | OCCN1CCN(c2ncnc3c2sc2nc(N4CCOCC4)c4c(c23)CCC4)CC1 | -16.4% | -3.42% | -7.68% | 55.3% | 1.13% | 2.39%
26 | CSc1nnc(C2CCCN2)n1C (stereo unspecified) | -16.9% | -7.04% | -0.51% | 90.9% | 2.88% | -0.16%
27 | CCSc1oc(-c2ccco2)nc1S(=O)(=O)c1ccc(F)cc1 | -15.7% | -4.69% | -3.11% | 79% | 0.335% | 5.09%
28 | CCn1nc(CC(=O)Nc2ccc(-n3cnnn3)c(C)c2)c2ccccc2c1=O | -14.8% | -10.9% | -4.37% | 90.3% | 0.6% | 5.97%
29 | CCN1CCN(Cc2nc3c(c(=O)n(C)c(=O)n3C)n2C(C)C(C)=O)CC1 (stereo unspecified) | -32.2% | -4.38% | -1.83% | 89.7% | 1.41% | 4.46%
30 | CCN1CCN(C(=O)C2c3cc(OC)c(OC)cc3C(=O)N(C)C2c2ccc(SC)cc2)CC1 (stereo unspecified) | -12.5% | -4.19% | -3.74% | 92.3% | 0.995% | 2.33%
31 | COc1ccc(C2c3c(oc4ccccc4c3=O)C(=O)N2c2ccccn2)cc1OC (stereo unspecified) | -10.4% | -11.2% | -6.93% | 72.7% | 2.8% | 2.68%
32 | CC1(C)Cc2nc3sc4c(=O)n(CC(=O)NCc5ccco5)cnc4c3cc2CO1 | -8.59% | 7.79% | -5.22% | 40.5% | 0.68% | 4.21%
33 | CCOC(=O)C1CCN(CCC(=O)Nc2cccc(Cl)c2C)CC1 | -11.2% | -0.95% | -2.59% | 94.6% | 1.46% | 2.35%
34 | O=C(NCC1COc2ccccc2O1)c1ccc(NC(=O)C2CCCO2)cc1 (stereo unspecified) | -15.3% | 3.32% | 0.86% | 99.7% | 4.43% | 8.99%
35 | COc1ccc(Cn2c(=O)n(Cc3ccco3)c(=N)c3c4c(sc32)COC(C)(C)C4)cc1 | -17.7% | -5.45% | -5.35% | 66.2% | 0.42% | 2.55%
36 | C=CCn1c(CCNC(=O)C(C)(C)C)nc2ccccc21 | -10.5% | 3.93% | -1.82% | 103% | 1.94% | 3.12%
